Bioassay records (PubChem)
CAL PDZ FP-1: human CAL PDZ-peptide interaction inhibition; purified CAL PDZ, TMR-peptide fluorescence polarization, 1 h; actives 0.02% (n = 330,000); inhibition, % at 20 µM; AID 504414; Q9HD26;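 active = highest replicate inhibition of at least 40%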
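Material – purified CerCALP PDZ construct · Detection – FP readout, S and P plane fluorescence · Measure – percent inhibition from loss of millipolarization · Controls – unlabelled peptide for full inhibition, DMSO wells as neutral · Probe or stimulus – TMR-labelled reporter peptide T*-PRC34 bound in PDZ groove · Times – 1 h at RT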
CDK5 inh: CDK5/p35 (human) kinase inhibition; Recombinant CDK5/p35, ADP-Glo luminescence, 60 min; inhibition, % at 10 µM; Q00535+Q15078; actives 0.01% (n = 330,000);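 active = highest replicate inhibition of at least 50% and at least 75% of replicates reaching 50%; inconclusive = only one of the two criteria met; inactive = both criteria failed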
dFosB act-1: activators of mouse delta FosB homodimer; P13346; purified delta FosB, TAMRA-CDK5 oligo fluorescence polarization; percent of positive-control signal above neutral wells; activation, % at 25 µM; actives 0.99% (n = 340,000); AID 493131;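 active = mean activation above about 17%, with every replicate also reaching it, limit read from the data, passing the limit was not always enough; inconclusive = only one of the two conditions met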
Target sequence (P13346 whole entry, looked up): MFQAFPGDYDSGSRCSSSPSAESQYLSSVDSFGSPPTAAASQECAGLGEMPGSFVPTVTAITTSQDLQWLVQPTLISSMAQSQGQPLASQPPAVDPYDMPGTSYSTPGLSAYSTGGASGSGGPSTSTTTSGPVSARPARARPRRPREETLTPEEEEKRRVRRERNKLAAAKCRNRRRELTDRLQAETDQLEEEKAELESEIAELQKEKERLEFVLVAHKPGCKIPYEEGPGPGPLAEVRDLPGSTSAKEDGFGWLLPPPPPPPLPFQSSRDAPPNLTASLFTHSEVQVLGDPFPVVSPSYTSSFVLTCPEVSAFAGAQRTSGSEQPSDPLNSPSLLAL
C2C12 statin: suppressors of simvastatin-induced myotoxicity in C2C12 myotubes; ATP luminescence, 48 h; scaled: DMSO 0, geranylgeraniol control 100; rescue of ATP level, % at 7.49 µM; actives 0.78% (n = 330,000); AID 602340;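 active = mean ATP rescue above about 67%, or every replicate alone reaching that limit, limit read from the data, passing the limit was not always enough; inconclusive = no clear call, values can overlap the other calls; inactive = mean under the limit and some replicate under it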;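 note: myotubes were challenged with 10 µM simvastatin during compound exposure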
CAL PDZ FP-2: blocks peptide binding to the human CAL PDZ domain. Q9HD26. actives 0.92% (n = 300,000). inhibition, % at 24.9 µM. AID 602252. purified CAL PDZ, TMR-peptide fluorescence polarization, 1 h;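 active = mean inhibition of at least 30% with at least half of replicates also reaching 30%; inconclusive = no clear call, values can overlap the other calls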
S100A4 inh HTS: S100A4-myosin IIA interaction inhibition | actives 0.14% (n = 360,000) | S100A4/TAMRA-MyoIIA peptide fluorescence polarization | inhibition, % at 10.7 µM | P26447;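 active = mean inhibition of at least 70% across replicates, with every replicate also reaching that level; inconclusive = mean inhibition reaches 70% but some replicates fall short; inactive = mean inhibition below 70%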
Target sequence (P26447 whole entry, looked up): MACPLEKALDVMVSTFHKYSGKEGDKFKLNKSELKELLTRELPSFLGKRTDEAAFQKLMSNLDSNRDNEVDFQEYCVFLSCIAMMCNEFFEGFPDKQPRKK
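System – human S100A4 monomer protein, biochemical binding assay · Buffer or medium – Calcium-containing HEPES buffer, pH 7.2 · Timing – 5 min between mix addition and reading · Also added – TAMRA-labelled myosin IIA heavy-chain peptide probe, 5 nM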
dFosB act-2: activators of mouse delta FosB homodimer DNA binding; shares compounds with dFosB act-1; purified delta FosB, TAMRA-CDK5 oligo fluorescence polarization; normalised: neutral wells 0, positive control 100; activation, % at 24.9 µM; 2,400 tested, under 10 active;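 active = highest replicate activation at or above 34% and every replicate reaching that threshold; inconclusive = meets only one of the two criteria; inactive = meets neither criterion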;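 note: higher polarization means more probe DNA bound by delta FosB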
Of the large screens only hits and unclear results are named; the others gave an inactive call (follow-up assays come after a bar, where shown). Compounds with a hit are over-represented: about 2% of the library has one in this group of screens.

Cc1c(Cc2ccc3c(c2)OCO3)sc(NC(=O)c2ccccc2)c1C(N)=O	dFosB act-1 39 (no result: CAL PDZ FP-2) | dFosB act-2 inactive
Nc1c(S(=O)(=O)c2cccs2)c2nc3ccccc3nc2n1Cc1cccs1	dFosB act-1 26 (no result: S100A4 inh HTS) | dFosB act-2 inactive
O=C(O)C[C@H]1C=C[C@H](NC(=O)Nc2cc(F)ccc2F)[C@H](CO)O1	none (no result: CAL PDZ FP-1, CDK5 inh, dFosB act-1, CAL PDZ FP-2)
CC(C)Cn1c(N)c(C=O)c(=O)n(C)c1=O	none
Cc1csc(NC(=O)c2cc3c(s2)-c2ccccc2OC3)n1	dFosB act-1 35 (no result: CAL PDZ FP-2) | dFosB act-2 inactive
COc1ccc(/C=C/C(=O)N2CCC(C(N)=O)CC2)cc1S(=O)(=O)N1CCOCC1	none
N/C(CC(=O)Nc1ccc(F)c(Cl)c1)=N\OC(=O)c1cccs1	dFosB act-1 23 (no result: C2C12 statin) | dFosB act-2 inactive
C[C@H]1CN([C@@H](C)CO)C(=O)c2cc(NC(=O)C3CCCCC3)ccc2O[C@H]1CN(C)Cc1ccc(C(=O)Nc2ccccc2N)cc1	none (no result: CAL PDZ FP-1, CDK5 inh, dFosB act-1, C2C12 statin, CAL PDZ FP-2)
CCCS(=O)(=O)NC(=O)C1(C)CCN(C(=O)Cc2ccc3ccccc3c2)C1 (stereo not given)	none (no result: CAL PDZ FP-1, CDK5 inh, dFosB act-1, CAL PDZ FP-2)
Cc1cc(N2CCN(c3nc(-c4ccc([N+](=O)[O-])cc4)cs3)CC2)c2ccccc2n1	dFosB act-1 26 (no result: C2C12 statin) | dFosB act-2 inactive
O=C(Cn1ncc2c([nH]c3ccccc32)c1=O)Nc1ccc(F)cc1F	dFosB act-1 64 | dFosB act-2 inactive
CC(=O)N1CCc2cc(S(=O)(=O)NCc3ccc(C)cc3)ccc21	none
O=C(NCc1cccc(F)c1)C1CCC(=O)N(CCCN2CCOCC2)C1 (stereo not given)	none
CC12CCC(C(=O)NCc3ccccc3)(OC1=O)C2(C)C (stereo not given)	none (no result: S100A4 inh HTS)
CCc1ccc(Nc2n[n+](-c3ccccc3)c(-c3ccc(SC)cc3)s2)cc1	dFosB act-1 31 | dFosB act-2 inactive
CCOC(=O)c1ccc(NC(=O)CSc2n[nH]c(-c3ccncc3)n2)cc1	none (no result: S100A4 inh HTS)
CN1CCN(c2nc(Nc3ccc(F)cc3)nc(Nc3ccc(F)cc3)n2)CC1	dFosB act-1 40 | dFosB act-2 inactive
CN(C/C=C/c1ccccc1)Cc1cccc2ccccc12	none
COC(=O)c1c(NC(=O)Cn2cc([N+](=O)[O-])cn2)sc2c1CCC2	dFosB act-1 27 (no result: S100A4 inh HTS) | dFosB act-2 inactive
O=C(C[C@H]1C=C[C@H](NC(=O)Nc2cc(F)ccc2F)[C@@H](CO)O1)Nc1ccc(-c2ccccc2)cc1	none (no result: CAL PDZ FP-1, CDK5 inh, dFosB act-1, CAL PDZ FP-2)
COc1ccc(Cn2c(=O)[nH]c3cc(C(=O)N4CCN(c5ccccc5F)CC4)ccc3c2=O)cc1	dFosB act-1 17.8 | dFosB act-2 inactive
O=C(NC(=S)N1CCCCC1)C12CC3CC(CC(C3)C1)C2	none (no result: C2C12 statin, S100A4 inh HTS)
CCCCOc1ccc(C(=O)NCC(=O)OC2CCOC2=O)cc1 (stereo not given)	none (no result: S100A4 inh HTS)
Cc1nc(-c2ccc(NC(=O)c3ccc(Br)o3)cc2)cs1	dFosB act-1 26 (no result: CAL PDZ FP-2) | dFosB act-2 inactive
COc1ccc(NC(=O)CN(c2ccc(OC)cc2)S(=O)(=O)c2ccc(OC)c(OC)c2)cc1	dFosB act-1 52.1 | dFosB act-2 inactive
Cc1ccc(C)c2c1[nH]c1ccccc12	none (no result: C2C12 statin, S100A4 inh HTS)
NS(=O)(=O)c1ccc(C(=O)Nc2ccc(-c3nc4cccnc4s3)cc2)cc1	dFosB act-1 43 (no result: C2C12 statin) | dFosB act-2 inactive
CC(=O)Nc1ccc(NC(=O)COC(=O)c2ccc(S(=O)(=O)N(C)c3ccccc3)cc2)cc1	dFosB act-1 38 (no result: CAL PDZ FP-2) | dFosB act-2 inactive
Cc1ccccc1NC(=O)Cn1nnc2c(cnn2-c2ccc(F)cc2)c1=O	dFosB act-1 18 | dFosB act-2 inactive
COc1ccc(-n2nnc3c(=O)n(CC(=O)Nc4ccc5c(c4)OCCO5)cnc32)cc1OC	dFosB act-1 49 | dFosB act-2 inactive
CC(=O)Nc1ccc(S(=O)(=O)NCCS(=O)(=O)N2CCN(c3ccccc3F)CC2)cc1	dFosB act-1 22 | dFosB act-2 inactive
COc1ccc(-c2ccc(=O)n(CC(=O)Nc3ccc4c(c3)OCCO4)n2)cc1	dFosB act-1 22 | dFosB act-2 inactive
Cc1ccc(S(=O)(=O)N2CCCCC2)cc1NC(=O)c1c(-c2ccccc2)noc1C	dFosB act-1 18.1 | dFosB act-2 inactive
Cc1ccccc1-c1ccc(C2[C@@H]3CN(C(=O)C4CCCC4)C[C@H]2N3)cc1 (stereo not given in full)	none (no result: CAL PDZ FP-1, CDK5 inh, dFosB act-1, C2C12 statin, CAL PDZ FP-2)
CC(C)NCC(=O)NC12CC3CC(CC(C3)C1)C2	none (no result: S100A4 inh HTS)
COc1ccccc1NC(=O)c1nnn(CC(=O)Nc2cc(C)cc(C)c2)c1N	dFosB act-1 33 | dFosB act-2 inactive
COc1ccc(CCNC(=O)Cn2nnc3ccccc3c2=O)cc1	none (no result: C2C12 statin, S100A4 inh HTS)
Cc1cccc(NC(=O)CN2C(=O)N/C(=C/c3cc(C)n(C(C)C)c3C)C2=O)c1	none
COc1ccc(S(=O)(=O)N2CCN(C(=O)COc3ccccc3)CC2)cc1	none (no result: C2C12 statin)
O=C(CCNC(=O)c1ccccc1Cl)NCc1ccncc1	none (no result: C2C12 statin)
CC(=O)c1nn(-c2cccc(Br)c2)cc1C(=O)c1ccc(Cl)cc1	dFosB act-1 28 | dFosB act-2 inactive
COc1ccc(NC(=O)Nc2ccc3c(c2)CC(=O)N([C@H](C)CO)C[C@H](C)[C@H](CN(C)S(=O)(=O)c2cn(C)cn2)O3)cc1	none (no result: CAL PDZ FP-1, CDK5 inh, dFosB act-1, CAL PDZ FP-2)
O=C(Cn1nc(-c2ccccc2)ccc1=O)Nc1ccc(NC(=O)c2ccccn2)cc1	dFosB act-1 25 (no result: C2C12 statin, CAL PDZ FP-2) | dFosB act-2 inactive
COc1ccc(-n2nc(C(=O)NCC(=O)Nc3cccc(Cl)c3)c3ccccc3c2=O)cc1OC	dFosB act-1 100 | dFosB act-2 inactive
CN(C)CCOC(=O)C1(c2ccccc2)CCOCC1	none (no result: S100A4 inh HTS)
C[C@@H]1CN([C@@H](C)CO)C(=O)c2cccc(NC(=O)Nc3ccc(F)cc3)c2O[C@@H]1CN(C)Cc1ccc(Oc2ccccc2)cc1	dFosB act-1 43 | dFosB act-2 inactive
Cc1ccc(S(=O)(=O)N2CCN(CCc3ccncc3)CC2)cc1	none (no result: CAL PDZ FP-2)
O=C(N/N=C/c1ccc(OC(=O)c2cccc(F)c2)cc1)c1cccnc1	dFosB act-1 94 | dFosB act-2 inactive
COc1ccc(C(CCNC(C)c2ccccc2)c2ccc(F)cc2)cc1 (stereo not given)	none (no result: S100A4 inh HTS)
COc1ccc(NC(=O)NCCCN2CCCC2=O)cc1	none
CCCCCC(=O)NC(=S)Nc1cccc(C(C)=O)c1	none
O=C(Cn1nc(-c2ccc3c(c2)OCCO3)ccc1=O)Nc1ccc(-n2cnnn2)cc1	dFosB act-1 81 (no result: C2C12 statin, CAL PDZ FP-2) | dFosB act-2 inactive
